Source: ChEMBL document CHEMBL4765404, “Identification of benzofused five-membered sultams, potent dual NOD1/NOD2 antagonists in vitro and in vivo” (Eur J Med Chem, 2020)

Assays:
Assay type in all cases: cell-based
[1] = target: T1, Nucleotide-binding oligomerization domain-containing protein 2 (Homo sapiens, UniProt Q9HC29); test: Antagonist activity at human NOD2 in HEK-Blue hNOD2 cells assessed as secreted alkaline phosphatase reporter activity preincubated for 3 hrs followed by stimulated with MDP for 20 hrs by Spectrophotometer method
T1 sequence (Q9HC29 whole entry, the tested form may be a part): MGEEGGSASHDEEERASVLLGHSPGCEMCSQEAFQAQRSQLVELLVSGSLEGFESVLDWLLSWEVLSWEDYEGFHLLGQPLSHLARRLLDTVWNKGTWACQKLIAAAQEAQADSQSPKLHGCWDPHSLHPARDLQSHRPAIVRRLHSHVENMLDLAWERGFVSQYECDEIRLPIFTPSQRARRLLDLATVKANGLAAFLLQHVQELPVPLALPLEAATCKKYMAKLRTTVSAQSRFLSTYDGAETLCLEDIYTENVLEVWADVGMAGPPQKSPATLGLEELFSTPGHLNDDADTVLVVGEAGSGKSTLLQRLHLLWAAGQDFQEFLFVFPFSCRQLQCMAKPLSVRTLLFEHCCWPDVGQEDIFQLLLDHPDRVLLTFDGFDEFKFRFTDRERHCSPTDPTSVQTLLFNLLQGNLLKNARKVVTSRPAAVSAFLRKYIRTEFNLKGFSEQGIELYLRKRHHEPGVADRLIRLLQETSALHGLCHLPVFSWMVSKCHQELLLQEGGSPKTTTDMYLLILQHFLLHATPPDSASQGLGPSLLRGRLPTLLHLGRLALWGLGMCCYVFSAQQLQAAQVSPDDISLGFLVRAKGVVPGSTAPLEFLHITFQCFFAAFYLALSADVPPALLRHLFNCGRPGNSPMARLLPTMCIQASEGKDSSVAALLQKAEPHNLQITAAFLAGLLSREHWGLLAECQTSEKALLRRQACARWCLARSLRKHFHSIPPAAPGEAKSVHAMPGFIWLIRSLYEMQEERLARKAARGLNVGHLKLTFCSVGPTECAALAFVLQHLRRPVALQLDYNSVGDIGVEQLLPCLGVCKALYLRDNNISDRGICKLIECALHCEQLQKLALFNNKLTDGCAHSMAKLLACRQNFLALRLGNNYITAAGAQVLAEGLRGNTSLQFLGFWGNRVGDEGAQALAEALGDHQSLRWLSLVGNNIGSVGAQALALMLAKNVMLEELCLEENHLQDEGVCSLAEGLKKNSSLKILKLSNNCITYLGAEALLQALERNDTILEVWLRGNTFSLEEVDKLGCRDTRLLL

[2] = target: T1, Nucleotide-binding oligomerization domain-containing protein 2; test: Antagonist activity at human NOD2 in HEK-Blue hNOD2 cells assessed as reduction in secreted alkaline phosphatase reporter activity at 10 uM preincubated for 3 hrs followed by stimulated with MDP for 20 hrs by Spectrophotometer method
[3] = Cytotoxicity against human HEK-Blue hNOD1 cells assessed as cell viability measured by SRB assay
Method in brief: (§1)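 Run on the same HEK-Blue hNOD1 (C12-iE-DAP 50 ng/mL) or hNOD2 (MDP 100 ng/mL) wells after SEAP readout, following 3 h compound plus 20 h stimulation. Cells fixed in 80% TCA, 4 °C, 1 h; SRB in 1% acetic acid, 10 min; washed, dried; dye dissolved in 10 mM Tris base; A515. Growth inhibition = (C−T)/C × 100, n = 3.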

[4] = Cytotoxicity against human HEK-Blue hNOD2 cells assessed as cell viability measured by SRB assay; method in brief: as §1

Structure (SMILES) | IC50 [1] [µM] | inhibition [2] [%] | also measured
CCCCOC(=O)CC1c2cccc(C)c2S(=O)(=O)N1C(=O)c1ccc(Cl)cc1 (stereo not drawn) | 1.74 | – | –
Cc1cccc2c1S(=O)(=O)N(C(=O)c1ccc(C(F)(F)F)cc1)C2CC(=O)OC(C)(C)C (stereo not drawn) | 4.65 | – | –
CCCCOC(=O)CC1c2cccc(C)c2S(=O)(=O)N1CC (stereo not drawn) | – | -1 | –
CCCCOC(=O)CC1c2cccc(C)c2S(=O)(=O)N1C(=O)c1ccccc1 (stereo not drawn) | – | 24.3 | –
CCCCOC(=O)CC1c2cccc(C)c2C(=O)N1C(=O)c1ccc(C(F)(F)F)cc1 (stereo not drawn) | 2.36 | – | –
C=CCN1C(CC(=O)OCCCC)c2cccc(C)c2S1(=O)=O (stereo not drawn) | – | 5.52 | –
CCCCOC(=O)CC1c2cc(F)cc(C)c2S(=O)(=O)N1C(=O)c1ccc(C(F)(F)F)cc1 (stereo not drawn) | 6.7 | – | –
CCCCOC(=O)CC1c2cccc(C)c2S(=O)(=O)N1CCCC (stereo not drawn) | – | 9.07 | –
CCCCOCCC1c2cccc(C)c2S(=O)(=O)N1C(=O)c1ccc(C(F)(F)F)cc1 (stereo not drawn) | – | – | inhibition ([2]; filed as antagonist): 45.9%
CCCCOC(=O)CC1c2cccc(C)c2S(=O)(=O)N1C(=O)c1ccc(C#N)cc1 (stereo not drawn) | 5.45 | – | –
CCCCOC(=O)CC1c2c(OC)ccc(OC)c2S(=O)(=O)N1C(=O)c1ccc(C(F)(F)F)cc1 (stereo not drawn) | 7.03 | – | –
CCCCOC(=O)CC1c2cccc(C)c2S(=O)(=O)N1C(=O)c1ccco1 (stereo not drawn) | – | 1.83 | –
Cc1cccc2c1S(=O)(=O)N(C(=O)c1ccc(C(F)(F)F)cc1)C2CC(N)=O (stereo not drawn) | – | -9.14 | –
CCCCOC(=O)CC1c2cccc(C)c2S(=O)(=O)N1/C=C\C(=O)OCC (stereo not drawn) | – | 20.6 | –
CCCCOC(=O)CC1c2cccc(C)c2S(=O)(=O)N1C(=O)c1ccccc1C(F)(F)F (stereo not drawn) | 0.48 | – | –
CCCCOC(=O)CC1c2cccc(C)c2S(=O)(=O)N1C(=O)/C=C/c1ccc(Cl)cc1 (stereo not drawn) | – | 35 | –
CCCCc1nnc(CC2c3cccc(C)c3S(=O)(=O)N2C(=O)c2cccc(C(F)(F)F)c2)o1 (stereo not drawn) | 4.65 | – | –
CCCCOC(=O)CC1c2cccc(C)c2S(=O)(=O)N1C(C)=O (stereo not drawn) | – | 6.59 | –
CCCCOC(=O)CC1c2cccc(C)c2S(=O)(=O)N1Cc1ccc(C(F)(F)F)cc1 (stereo not drawn) | – | – | inhibition ([2]; filed as antagonist): 42.5%
Cc1cccc2c1S(=O)(=O)N(C(=O)c1ccc(C(F)(F)F)cc1)C2CC(=O)O (stereo not drawn) | – | 10.3 | –
CCCCOC(=O)CC1c2cccc(C)c2S(=O)(=O)N1CC(=O)c1ccc(C(F)(F)F)cc1 (stereo not drawn) | – | 7.2 | –

Structure (SMILES) | IC50 [1] [µM] | inhibition [2] [%] | also measured
Cc1cccc2c1S(=O)(=O)N(C(=O)c1ccc(C(F)(F)F)cc1)C2CC(=O)Nc1ccccc1 (stereo not drawn) | – | 30.3 | –
CCCCOC(=O)CC1c2cccc(C)c2S(=O)(=O)N1S(C)(=O)=O (stereo not drawn) | – | 5.29 | –
CCCCOC(=O)CC1c2cc(OC)cc(OC)c2S(=O)(=O)N1C(=O)c1ccc(C(F)(F)F)cc1 (stereo not drawn) | 3.96 | – | –
CCCCOC(=O)CC1c2cccc(C)c2S(=O)(=O)N1Cc1ccccc1 (stereo not drawn) | – | – | inhibition ([2]; filed as antagonist): 41.4%
CCCCOC(=O)CC1c2cccc(C)c2S(=O)(=O)N1C (stereo not drawn) | – | 4.63 | –
CCCCOC(=O)CC1c2cccc(C(=O)OCCCC)c2S(=O)(=O)N1C(=O)c1ccc(C(F)(F)F)cc1 (stereo not drawn) | 4.29 | – | –
CCCCOC(=O)CC1c2cccc(Cl)c2S(=O)(=O)N1C(=O)c1ccc(C(F)(F)F)cc1 (stereo not drawn) | 1.39 | – | –
CCCCc1noc(CC2c3cccc(C)c3S(=O)(=O)N2C(=O)c2cccc(C(F)(F)F)c2)n1 (stereo not drawn) | 5.74 | – | –
CCCCOC(=O)CC1c2cccc(C)c2S(=O)(=O)N1NC(=O)c1ccc(C(F)(F)F)cc1 (stereo not drawn) | – | – | inhibition ([2]; filed as antagonist): 60%
CCCCOC(=O)CC1c2cccc(C)c2S(=O)(=O)N1C(=O)c1ccc(C)cc1 (stereo not drawn) | – | – | inhibition ([2]; filed as antagonist): 55.5%
CCCCNC(=O)CC1c2cccc(C)c2S(=O)(=O)N1C(=O)c1ccc(C(F)(F)F)cc1 (stereo not drawn) | – | 17.7 | –
CCCCOC(=O)/C=C1\c2cccc(C)c2S(=O)(=O)N1C(=O)c1ccc(C(F)(F)F)cc1 | – | 54.4 | –
CCCCOC(=O)/C=C/c1cc(C)cc2c1S(=O)(=O)N(C(=O)c1ccc(C(F)(F)F)cc1)C2CC(=O)OCCCC (stereo not drawn) | – | 31.4 | –
CCCCOC(=O)CC1c2c(F)ccc(C)c2S(=O)(=O)N1C(=O)c1ccc(C(F)(F)F)cc1 (stereo not drawn) | 4.05 | – | –
CCCCOC(=O)CC1c2cccc(C)c2S(=O)(=O)N1C(=O)OC (stereo not drawn) | – | -0.67 | –
CCCCOC(=O)CC1c2cccc(C)c2S(=O)(=O)N1C(=O)c1ccc(C(F)(F)F)cc1 (stereo not drawn) | 1.18 | – | –
CCCCOC(=O)CC1c2cc(C)cc(C)c2S(=O)(=O)N1C(=O)c1ccc(C(F)(F)F)cc1 (stereo not drawn) | 1.85 | – | –
COC(=O)CC1c2cccc(C)c2S(=O)(=O)N1C(=O)c1ccc(C(F)(F)F)cc1 (stereo not drawn) | 3.55 | – | –
CCCCOC(=O)CC1c2cccc(C)c2S(=O)(=O)N1C(=O)c1cccc(C(F)(F)F)c1 (stereo not drawn) | 0.93 | – | Activity [3]: Non-Toxic; Activity [4]: Non-Toxic
CCCCOC(=O)CC1c2ccc(Cl)c(C)c2S(=O)(=O)N1C(=O)c1ccc(C(F)(F)F)cc1 (stereo not drawn) | 9.83 | – | –
